18 compounds from ChEMBL document CHEMBL4627325, “Rational modifications, synthesis and biological evaluation of new potential antivirals for RSV designed to target the M2-1 protein” (Bioorg Med Chem, 2020) can be followed below.

Broadly, the EC50 is the concentration giving half of the maximal effect. As a reminder, the CC50 is the concentration at which the toxic effect on the cells reaches its halfway point.

The subject of data set [1] is Human orthopneumovirus. As to the kind of experiment: Antiviral activity against Respiratory syncytial virus A strain Long infected in Hep2 cells assessed as reduction in virus-induced cytopathic effect after 5 days by microscopic analysis. The data set is classed as functional, organism-based. Conditions: HEp-2, 120 h. The gist of the method: (§1)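 HEp-2 cells seeded 5×10^3/well in DMEM with 2% heat-inactivated FBS and 1% NEAA, 37°C, 5% CO₂; next day medium replaced with 1:2 serial dilutions of compound (eight concentrations, 0.7-100 μM) and infected with RSV-A Long or RSV-B Wash at moi 0.01 CCID₅₀/cell. CPE scored microscopically (0–5) at day 5; EC₅₀ by logarithmic interpolation as 50% protection; mean of ≥2 independent experiments.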

A short description of data set [2]: Cytotoxicity against human Hep2 cells assessed as reduction in cell viability measured after 5 days by MTS assay. The data set is classed as cell-based. Conditions: HEp-2 cells. In a few lines: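 Uninfected HEp-2 cultures set up as for the antiviral assay (5×10^3 cells/well, DMEM with 2% FBS and 1% NEAA, 37°C, 5% CO₂) and treated with serial 1:2 compound dilutions; metabolic activity quantified at day 5 by MTS readout to give CC₅₀; mean of ≥2 independent experiments.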
A general note: Formazan colour is commonly taken as a measure of viable cells.

The test system of data set [3] is Human orthopneumovirus. As to the kind of experiment: Antiviral activity against Respiratory syncytial virus B infected in Hep2 cells assessed as reduction in virus-induced cytopathic effect after 5 days by microscopic analysis. Type of data set: functional, organism-based. Conditions: HEp-2, 120 h. The gist of the method:
as §1
On the technique in general: Cytopathic effects are the visible damage that an infection or toxin causes in cultured cells.

For `FC(F)(F)c1ccc(CN2CCN(C(=S)SCc3nc4ccccc4s3)CC2)cc1`, the concentration giving a half-maximal response (EC50) with Human orthopneumovirus [1] was 3.31 µM. For the same compound, the CC50 at 120 h in data set [2] is > 100 µM.

As to `S=C(SCc1nc2ccccc2s1)N1CCN(CCc2ccccc2)CC1`, the EC50 with Human orthopneumovirus [1] came to 7.7 µM. The CC50 at 120 h in data set [2] was > 100 µM.

As for `FC(F)(F)c1cccc(CN2CCN(C(=S)SCc3nc4ccccc4s3)CC2)c1`, the 50% effective concentration (EC50) in the data set with Human orthopneumovirus [1] was determined as 3.3 µM; in the data set with Human orthopneumovirus [3], 3.8 µM. Besides, the CC50 at 120 h in data set [2] is > 100 µM.

As to `CCOC(=O)c1ccc(CN2CCN(C(=S)SCc3nc4ccccc4s3)CC2)cc1`, the EC50 worked out at 40.8 µM with Human orthopneumovirus [1] and 4 µM with Human orthopneumovirus [3]. The CC50 at 120 h in data set [2] was > 100 µM.

In the case of `Cc1ccccc1CN1CCN(C(=S)SCc2nc3ccccc3s2)CC1`, the EC50 was found to be 10.4 µM with Human orthopneumovirus [1] and 20.6 µM in the data set on Human orthopneumovirus [3]. Besides, the CC50 at 120 h in data set [2] was > 100 µM.

`Cc1ccc(CN2CCN(C(=S)SCc3nc4ccccc4s3)CC2)cc1`: the EC50 in the data set with Human orthopneumovirus [3] was found to be 1.32 µM. Besides, the CC50 at 120 h in data set [2] was > 100 µM.

Consider `Cc1ccc(CN2CCN(C(=S)SCc3nc4ccccc4s3)CC2)c(C)c1`, for which the 50% effective concentration (EC50) with Human orthopneumovirus [1] amounted to 4.97 µM. For the same compound, in data set [2], the CC50 at 120 h was > 100 µM.

Regarding `O=C(c1ccccc1)N1CCN(C(=S)SCc2nc3ccccc3s2)CC1`, the EC50 was 44.1 µM with Human orthopneumovirus [1] and 24.8 µM in the data set with Human orthopneumovirus [3]. Besides, the half-maximal cytotoxic concentration (CC50) at 120 h in data set [2] is 45 µM.

With `Nc1ccn([C@@H]2O[C@@](CO)(CCl)[C@@H](O)[C@H]2F)c(=O)n1` [ALS-8112], the EC50 in the data set with Human orthopneumovirus [1] and with Human orthopneumovirus [3] was 2.6 µM in each case. Further, the CC50 at 120 h in data set [2] was > 100 µM.

For `S=C(SCc1nc2ccccc2s1)N1CCN(c2ccccc2)CC1`, the EC50 in the data set with Human orthopneumovirus [1] was found to be 4.4 µM; in the data set on Human orthopneumovirus [3], 1.3 µM. Moreover, in data set [2], the CC50 at 120 h was > 100 µM.

For `CC(C)(C)c1ccc(CN2CCN(C(=S)SCc3nc4ccccc4s3)CC2)cc1`, the EC50 with Human orthopneumovirus [3] was 2.2 µM. Also, the CC50 at 120 h in data set [2] was determined as 71.7 µM.

For `S=C(SCc1nc2ccccc2s1)N1CCN(Cc2ccccc2)CC1`, the EC50 in the data set with Human orthopneumovirus [1] worked out at 8.3 µM; with Human orthopneumovirus [3], 3.9 µM. Besides, the 50% cytotoxic concentration (CC50) at 120 h in data set [2] was > 100 µM.

For the compound `O=S(=O)(c1ccccc1)N1CCN(C(=S)SCc2nc3ccccc3s2)CC1`, the values for the EC50 in the data set on Human orthopneumovirus [1] and in the data set on Human orthopneumovirus [3] were 35.3 µM and 12.5 µM, respectively. Also, the CC50 at 120 h in data set [2] was > 100 µM.

`Cc1cccc(CN2CCN(C(=S)SCc3nc4ccccc4s3)CC2)c1`: the EC50 with Human orthopneumovirus [1] worked out at 11.8 µM; in the data set on Human orthopneumovirus [3], 3 µM. Besides, the CC50 at 120 h in data set [2] is > 100 µM.

On to `COc1ccc(CN2CCN(C(=S)SCc3nc4ccccc4s3)CC2)cc1`, for which the EC50 with Human orthopneumovirus [3] stood at 3 µM. Further, the CC50 at 120 h in data set [2] is > 100 µM.

As for `Fc1ccc(CN2CCN(C(=S)SCc3nc4ccccc4s3)CC2)cc1`, the concentration for a half-maximal effect (EC50) was determined as 4.4 µM with Human orthopneumovirus [1] and 2.5 µM in the data set with Human orthopneumovirus [3]. In addition, in data set [2], the CC50 at 120 h is > 100 µM.

For the compound `COC(=O)c1ccc(CN2CCN(C(=S)SCc3nc4ccccc4s3)CC2)cc1`, the EC50 in the data set with Human orthopneumovirus [1] is 14.8 µM; in the data set on Human orthopneumovirus [3], 3.9 µM. Besides, the CC50 at 120 h in data set [2] is > 100 µM.

For `Cc1cc(C)c(CN2CCN(C(=S)SCc3nc4ccccc4s3)CC2)c(C)c1`, the figures for the 50% effective concentration (EC50) with Human orthopneumovirus [1] and in the data set on Human orthopneumovirus [3] were 42.2 µM and 20.6 µM, respectively. The cytotoxic concentration (CC50) at 120 h in data set [2] is > 100 µM.
